ChEMBL document CHEMBL4393721 (Eur J Med Chem, 2019)
Activity calls are given as the source filed them. The calls are words filed in the database; no cut-off is given here.

Legend:
[1] = test system: HepG2; assay: Antiinflammatory activity in human HepG2 cells assessed as inhibition of TNFalpha-induced IkappaBalpha degradation at 2 uM pretreated for 1 hr followed by TNFalpha addition and measured after 30 mins by Western blot analysis; assay type: functional, cell-based
Outline: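 HepG2 cells grown in DMEM with 10% FBS were exposed to compound for 1 hr and to TNFα (20 ng/mL) for 30 min. Lysates were run on 10% SDS-PAGE and immunoblotted for IκBα with ECL detection. Band grey values were quantified by densitometry. Data are mean ± SEM of three independent experiments.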

[2] = target: T1, Nuclear receptor subfamily 4immunitygroup A member 1 (Homo sapiens, UniProt P22736); assay: Binding affinity to recombinant human N-terminal His-tagged Nur77 LBD (367 to 598 residues) expressed in Escherichia coli BL21(DE3) incubated for 30 secs by fluorescence quenching assay
T1 sequence (P22736 whole entry, the tested form may be a part): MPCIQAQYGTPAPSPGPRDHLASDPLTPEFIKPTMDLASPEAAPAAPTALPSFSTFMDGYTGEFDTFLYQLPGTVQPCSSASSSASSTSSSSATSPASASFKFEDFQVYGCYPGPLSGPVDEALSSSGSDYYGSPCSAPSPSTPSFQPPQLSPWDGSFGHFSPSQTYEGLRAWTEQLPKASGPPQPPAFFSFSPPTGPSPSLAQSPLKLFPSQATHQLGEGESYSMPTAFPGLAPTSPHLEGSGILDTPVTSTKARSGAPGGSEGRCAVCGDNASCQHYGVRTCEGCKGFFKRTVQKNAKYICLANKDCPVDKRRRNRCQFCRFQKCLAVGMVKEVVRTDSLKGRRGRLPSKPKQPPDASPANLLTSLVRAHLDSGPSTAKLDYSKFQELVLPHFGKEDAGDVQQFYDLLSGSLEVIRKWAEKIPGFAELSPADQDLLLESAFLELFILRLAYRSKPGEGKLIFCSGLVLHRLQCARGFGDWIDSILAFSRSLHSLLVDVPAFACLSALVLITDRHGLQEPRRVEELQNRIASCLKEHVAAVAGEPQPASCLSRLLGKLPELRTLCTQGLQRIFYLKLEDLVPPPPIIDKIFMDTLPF

[3] = target: T1, Nuclear receptor subfamily 4immunitygroup A member 1; assay: Binding affinity to GFP-Nur77 (unknown origin) expressed in human HepG2 cells cotransfected with mCherry-p62/SQSTM1 assessed as co-localization with p62/SQSTM1 in cytoplasm in presence of TNFalpha by DAPI staining based confocal microscopic analysis; assay type: cell-based
Outline: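 HepG2 cells were transfected with GFP-Nur77 and mCherry-p62/SQSTM1, then treated with TNFα plus compound. Cells were fixed in paraformaldehyde, with nuclei counterstained by DAPI (1:10000). Nur77–p62 colocalization was imaged by fluorescence or LSM-510 confocal microscopy.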

[4] = test system: HepG2; assay: Induction of apoptosis in TNFalpha-treated human HepG2 cells assessed as necrotic cells at 2 uM incubated for 10 hrs by FITC Annexin V and propidium iodide staining based flow cytometric analysis (reference value: 1.29%); assay type: cell-based; settings: hepg2, 10 h
Outline: (§1)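 HepG2 cells grown in DMEM with 10% FBS were treated for 10 hr with compound (2 μM) plus TNFα (20 ng/mL). Cells were collected in binding buffer, stained with FITC-Annexin V and propidium iodide at room temperature, and analysed by flow cytometry. Quadrants as labelled: UL necrotic, UR viable apoptotic, LR non-viable apoptotic, LL normal.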

[5] = test system: HepG2; assay: Induction of apoptosis in TNFalpha-treated human HepG2 cells assessed as viable apoptotic cells at 2 uM incubated for 10 hrs by FITC Annexin V and propidium iodide staining based flow cytometric analysis (reference value: 3.69%); assay type: cell-based; settings: hepg2, 10 h; outline: as §1
[6] = test system: HepG2; assay: Induction of apoptosis in TNFalpha-treated human HepG2 cells assessed as non-viable apoptotic cells at 2 uM incubated for 10 hrs by FITC Annexin V and propidium iodide staining based flow cytometric analysis (reference value: 6.65%); assay type: cell-based; settings: hepg2, 10 h; outline: as §1
[7] = Induction of apoptosis in TNFalpha-treated human HepG2 cells assessed as normal cells at 2 uM incubated for 10 hrs by FITC Annexin V and propidium iodide staining based flow cytometric analysis (reference value: 88.37%); assay type: cell-based; settings: read-out: Activity; outline: as §1
[8] = test system: HepG2; assay: Induction of apoptosis in TNFalpha-treated human HepG2 cells assessed as PARP cleavage at 2 uM incubated for 10 hrs by Western blot analysis; assay type: cell-based; settings: hepg2, 10 h
[9] = target: T1, Nuclear receptor subfamily 4immunitygroup A member 1; assay: Binding affinity to Myc-Nur77 (unknown origin) expressed in human HepG2 cells co-transfected with Flag tagged TRAF2 assessed as effect on protein interaction with TRAF2 at 2 uM incubated for 1 hr in presence of TNFalpha by co-immunoprecipitation assay; assay type: cell-based
Outline: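 HepG2 cells were transfected with Myc-Nur77 and Flag-TRAF2, then treated for 1 hr with compound (2 μM) plus TNFα (20 ng/mL). Lysis buffer was 10 mM Tris pH 7.4, 150 mM NaCl, 1% Triton X-100, 5 mM EDTA and protease inhibitors. Lysate was incubated with 1 μg antibody for 2 hr at 4 °C, pulled down with protein A/G sepharose, washed, and read by Western blot.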

[10] = Toxicity in zebrafish embryo AB assessed as mortality at 0.5 uM incubated for 24 hrs; set-up: species or system Danio rerio; settings: in vivo
Outline: (§2)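 Wild-type AB zebrafish embryos (20 per condition), collected within 0.5 h of spawning, were exposed from 2 hpf to 0.5, 1 or 1.25 µM compound in fish water, with 0.1% DMSO as control. Embryos were observed and imaged every 24 h. Mortality was scored at 24 and 72 hpf and malformation rate at 72 hpf.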

[11] = Toxicity in zebrafish embryo AB assessed as induction of malformation at 0.5 to 1.25 uM incubated for 24 to 72 hrs; set-up: species or system Danio rerio; settings: in vivo; outline: as §2
[12] = Toxicity in zebrafish embryo AB assessed as mortality at 0.5 uM incubated for 72 hrs relative to control; set-up: species or system Danio rerio; settings: in vivo, read-out: Activity; outline: as §2
[13] = Toxicity in zebrafish embryo AB assessed as mortality at 0.125 uM incubated for 24 hrs relative to control; set-up: species or system Danio rerio; settings: in vivo, read-out: Activity
[14] = Toxicity in zebrafish embryo AB assessed as mortality at 0.125 uM incubated for 24 hrs; set-up: species or system Danio rerio; settings: in vivo
[15] = Toxicity in zebrafish embryo AB assessed as mortality at 0.5 uM incubated for 72 hrs; set-up: species or system Danio rerio; settings: in vivo; outline: as §2

Structure (SMILES)	inhibition [1]	Kd [2]	Kd ([2]; read-out: Kd) [nM]	also measured
COP(=O)(OC)[C@@H]1C=C2[C@@](C)(CC[C@@]3(C)[C@@H]4C[C@](C)(C(=O)O)CC[C@]4(C)CC[C@]23C)c2cc(O)c(O)c(C)c21	inactive	Not Active	–	–
Cc1c(O)c(O)cc2c1[C@H](C)C=C1[C@@]2(C)CC[C@@]2(C)[C@@H]3C[C@](C)(C(=O)O)CC[C@]3(C)CC[C@]12C	inactive	Not Active	–	–
Cc1c(O)c(O)cc2c1[C@H](C[N+](=O)[O-])C=C1[C@@]2(C)CC[C@@]2(C)[C@@H]3C[C@](C)(C(=O)O)CC[C@]3(C)CC[C@]12C	inactive	–	5560	–
Cc1c(O)c(O)cc2c1C(=O)C=C1[C@@]2(C)CC[C@@]2(C)[C@@H]3C[C@](C)(C(=O)O)CC[C@]3(C)CC[C@]12C	inactive	–	2690	–
COc1cc2c(c(C)c1OC)CC=C1[C@@]2(C)CC[C@@]2(C)[C@@H]3C[C@](C)(C(=O)O)CC[C@]3(C)CC[C@]12C	inactive	Not Active	–	–
CC(=O)C[C@@H]1C=C2[C@@](C)(CC[C@@]3(C)[C@@H]4C[C@](C)(C(=O)O)CC[C@]4(C)CC[C@]23C)c2cc(O)c(O)c(C)c21	inactive	–	3800	–
COc1c(O)cc2c(c1C)CC=C1[C@@]2(C)CC[C@@]2(C)[C@@H]3C[C@](C)(C(=O)O)CC[C@]3(C)CC[C@]12C	inactive	Not Active	–	–
COC(=O)[C@]1(C)CC[C@]2(C)CC[C@]3(C)C4=CC=C5C(=CC(=O)C(O)=C5C)[C@]4(C)CC[C@@]3(C)[C@@H]2C1 [PRISTIMERIN]	Active	–	960	–
COC(=O)[C@]1(C)CC[C@]2(C)CC[C@]3(C)C4=CCc5c(cc(OC)c(OC)c5C)[C@]4(C)CC[C@@]3(C)[C@@H]2C1	inactive	Not Active	–	–
COC(=O)[C@]1(C)CC[C@]2(C)CC[C@]3(C)C4=CC=C5C(=CC(=O)C(OC)=C5C)[C@]4(C)CC[C@@]3(C)[C@@H]2C1	inactive	–	2940	–
CCNC(=O)[C@]1(C)CC[C@]2(C)CC[C@]3(C)C4=CC=C5C(=CC(=O)C(O)=C5C)[C@]4(C)CC[C@@]3(C)[C@@H]2C1	Active	–	830	Activity [3]: Active; Activity [4]: 3.92%; Activity [5]: 18.35%; Activity [6]: 24%; viability at 10 h, 2 µM [7]: 53.7%; Activity [8]: Toxic; Activity [9]: Active
CC1=C(O)C(=O)C=C2C1=CC=C1[C@@]2(C)CC[C@@]2(C)[C@@H]3C[C@](C)(C(=O)OC(C)C)CC[C@]3(C)CC[C@]12C	Active	–	520	–
COC(=O)[C@]1(C)CC[C@]2(C)CC[C@]3(C)C4=CCc5c(cc(OC)c(O)c5C)[C@]4(C)CC[C@@]3(C)[C@@H]2C1	inactive	Not Active	–	–
CCOC(=O)[C@]1(C)CC[C@]2(C)CC[C@]3(C)C4=CC=C5C(=CC(=O)C(O)=C5C)[C@]4(C)CC[C@@]3(C)[C@@H]2C1	Active	–	220	–
CCOC1=C(C)C2=CC=C3[C@@](C)(CC[C@@]4(C)[C@@H]5C[C@](C)(C(=O)OC)CC[C@]5(C)CC[C@]34C)C2=CC1=O	inactive	–	4130	–
CC1=C(O)C(=O)C=C2C1=CC=C1[C@@]2(C)CC[C@@]2(C)[C@@H]3C[C@](C)(C(=O)O)CC[C@]3(C)CC[C@]12C [CELASTROL]	Active	–	–	Activity [3]: Active; Activity [4]: 1.75%; Activity [5]: 10.34%; Activity [6]: 24.98%; Activity [10]: Toxic; Activity [11]: Toxic; mortality at 72 h, 0.5 µM [12]: 100%; viability at 10 h, 2 µM [7]: 62.9%; mortality at 24 h, 0.125 µM [13]: 90%; Activity [8]: Toxic; Activity [9]: Active
CC1=C(O)C(=O)C=C2C1=CC=C1[C@@]2(C)CC[C@@]2(C)[C@@H]3C[C@](C)(C(=O)F)CC[C@]3(C)CC[C@]12C	Active	–	720	–
COc1cc2c(c(C)c1O)CC=C1[C@@]2(C)CC[C@@]2(C)[C@@H]3C[C@](C)(C(=O)O)CC[C@]3(C)CC[C@]12C	inactive	Not Active	–	–
Cc1c(O)c(O)cc2c1[C@H](CN)C=C1[C@@]2(C)CC[C@@]2(C)[C@@H]3C[C@](C)(C(=O)O)CC[C@]3(C)CC[C@]12C	inactive	Not Active	–	–
COC(=O)[C@]1(C)CC[C@]2(C)CC[C@]3(C)C4=CC=C5C(=CC(=O)C(OCC(F)F)=C5C)[C@]4(C)CC[C@@]3(C)[C@@H]2C1	inactive	–	3300	–
COC(=O)[C@]1(C)CC[C@]2(C)CC[C@]3(C)C4=CCc5c(cc(O)c(OC)c5C)[C@]4(C)CC[C@@]3(C)[C@@H]2C1	–	Not Active	–	–
CCCNC(=O)[C@]1(C)CC[C@]2(C)CC[C@]3(C)C4=CC=C5C(=CC(=O)C(O)=C5C)[C@]4(C)CC[C@@]3(C)[C@@H]2C1	Active	–	270	–
CNC(=O)[C@]1(C)CC[C@]2(C)CC[C@]3(C)C4=CC=C5C(=CC(=O)C(O)=C5C)[C@]4(C)CC[C@@]3(C)[C@@H]2C1	Active	–	800	–
Cc1c(O)c(O)cc2c1[C@H](c1cc[nH]c1)C=C1[C@@]2(C)CC[C@@]2(C)[C@@H]3C[C@](C)(C(=O)O)CC[C@]3(C)CC[C@]12C	inactive	Not Active	–	–
Cc1c(O)c(O)cc2c1CC=C1[C@@]2(C)CC[C@@]2(C)[C@@H]3C[C@](C)(C(=O)O)CC[C@]3(C)CC[C@]12C [DIHYDROCELASTROL]	Active	–	870	Activity [3]: Active; Activity [4]: 0.79%; Activity [14]: Toxic; Activity [5]: 3.12%; Activity [6]: 11.09%; Activity [10]: Toxic; Activity [11]: Toxic; viability at 10 h, 2 µM [7]: 85%; Activity [15]: Toxic; Activity [8]: Non-Toxic; Activity [9]: Active
